# Calls of active or inactive are those of the source. No cut-off for these calls is given here.
# How the values were obtained:
# Beta-secretase 1 [1] = biological target: T1, Beta-secretase 1 (Homo sapiens, UniProt P56817); test: Inhibition of human recombinant BACE1 pre-incubated with enzyme for 60 mins before fluorescent substrate addition FRET method
# Beta-secretase 1 [2] = biological target: T1, Beta-secretase 1; test: Inhibition of BACE1 in HEK293 cells stably expressing APPSW assessed as reduction in Abeta40 level incubated overnight at 0.0005 to 10 uM by ELISA method; format: cell-based
# Rattus norvegicus [3] = test: Reduction in Abeta40 level in Sprague-Dawley rat CSF at 3 mg/kg, po administered as single dose by immunoassay; format: functional
# Summary of the method: (§1)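 Male Sprague–Dawley rats received a single oral dose. Aβ40 was measured in CSF and brain 4 h later and reported as % reduction. EC50 is expressed as unbound plasma concentration.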
# Rattus norvegicus [4] = test: Reduction in Abeta40 level in Sprague-Dawley rat CSF at 3 mg/kg, po administered as single dose after 4 hrs by immunoassay; format: functional, organism-based; parameters: dose 3 mg/kg; summary of the method: as §1
# Rhesus monkey = test: Reduction in Abeta40 level in rhesus monkey CSF at 5 mg/kg, po administered as single dose by ELISA method; format: functional, organism-based; parameters: dose 5 mg/kg; conditions: Macaca mulatta
# Summary of the method: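 Rhesus monkey time-course PD study after a 5 mg/kg oral dose, with CSF Aβ40 followed over time. An indirect response PK–PD model generated the in vivo unbound plasma IC50.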
# Rattus norvegicus [5] = test: Reduction in Abeta40 level in Sprague-Dawley rat CSF at 10 mg/kg, po administered as single dose by immunoassay; format: functional; summary of the method: as §1
# T1 sequence (P56817 whole entry): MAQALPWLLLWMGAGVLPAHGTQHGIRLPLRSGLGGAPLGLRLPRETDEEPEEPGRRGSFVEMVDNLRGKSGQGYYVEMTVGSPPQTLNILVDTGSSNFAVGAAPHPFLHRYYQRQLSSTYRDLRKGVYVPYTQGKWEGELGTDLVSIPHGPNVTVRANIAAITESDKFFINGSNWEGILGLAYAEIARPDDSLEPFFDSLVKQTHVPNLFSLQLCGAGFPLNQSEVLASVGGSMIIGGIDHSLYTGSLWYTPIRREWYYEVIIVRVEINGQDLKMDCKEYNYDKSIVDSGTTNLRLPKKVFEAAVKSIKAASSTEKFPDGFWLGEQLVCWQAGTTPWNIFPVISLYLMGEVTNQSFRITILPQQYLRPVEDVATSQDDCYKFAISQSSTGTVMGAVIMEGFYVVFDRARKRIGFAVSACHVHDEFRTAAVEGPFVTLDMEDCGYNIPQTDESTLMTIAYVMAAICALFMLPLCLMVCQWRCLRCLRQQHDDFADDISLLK
Compound,IC50 (Beta-secretase 1 [1]) [nM],IC50 (Beta-secretase 1 [2]) [nM],further results
NC1=N[C@@]2(CO1)c1cc(-c3cccnc3F)ccc1Oc1c2cc(-c2ccnc(F)c2)nc1F,0.4,6.5,inhibition in vivo at 3 mg/kg (Rattus norvegicus [3]): 58%
NC1=N[C@@]2(CO1)c1cc(-c3cccnc3F)ccc1Oc1c2cc(N2CCC(F)(F)C2)nc1F,,4,
NC1=N[C@@]2(CO1)c1cc(-c3cccnc3F)ccc1Oc1c2cc(N2CC[C@@H](F)C2)nc1F,0.2,3,
NC1=N[C@@]2(CO1)c1cc(-c3cccnc3F)ccc1Oc1c2cc(C2=CCOCC2)nc1F,0.3,4,
NC1=N[C@@]2(CO1)c1cc(-c3ncccc3F)ccc1Oc1c2cc(C2=CCCOC2)nc1F,0.3,4,inhibition (Rattus norvegicus [4]): Active; inhibition (Rhesus monkey): Active
NC1=N[C@@]2(CO1)c1cc(-c3cccnc3F)ccc1Oc1c2cc(C2=CCCCO2)nc1F,,4.8,
Cc1cc(-c2cc3c(c(F)n2)Oc2ccc(-c4cccnc4F)cc2[C@@]32COC(N)=N2)on1,0.3,23,
NC1=N[C@@]2(CO1)c1cc(-c3cccnc3F)ccc1Oc1c2cc(-c2ccncc2)nc1F,,,inhibition in vivo at 3 mg/kg (Rattus norvegicus [3]): 36%
NC1=N[C@@]2(CO1)c1cc(-c3cccnc3F)ccc1Oc1c2cc(-c2ccccc2)nc1F,0.7,8,inhibition in vivo at 10 mg/kg (Rattus norvegicus [5]): 75%
Cc1cc(-c2cc3c(c(F)n2)Oc2ccc(-c4cccnc4F)cc2[C@@]32COC(N)=N2)ccn1,,12,
NC1=N[C@@]2(CO1)c1cc(-c3cccnc3F)ccc1Oc1c2cc(N2CCC(F)(F)CC2)nc1F,,6,
NC1=N[C@@]2(CO1)c1cc(-c3cccnc3F)ccc1Oc1c2cc(N2CCOCC2)nc1F,,5,inhibition in vivo at 3 mg/kg (Rattus norvegicus [3]): 69%
